# Screening results deposited in PubChem BioAssay by The Scripps Research Institute Molecular Screening Center.
# Rows were chosen to be rich in hits. Some 1.9% of all compounds tested hit in one or more screens of this group.
# CHRM4 agonist: human M4 muscarinic receptor agonists, primary screen, CHO-K1 cells, Fluo-8 calcium fluorescence; CHO-K1 hM4/Gqi5; vehicle 0%, full acetylcholine response 100%; AID 624127, 2012; 0.14% of 360,000 active; Muscarinic acetylcholine receptor M4 (Homo sapiens), P08173; activation, % at 3 µM;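 active = activation above the run mean over all test wells plus 3 SD, cut at about 32% in these data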;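 also: peak over basal fluorescence ratio per well then scaled between controls; 0% = DMSO wells and 100% = acetylcholine at EC100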
# Target sequence (P08173 whole entry, looked up): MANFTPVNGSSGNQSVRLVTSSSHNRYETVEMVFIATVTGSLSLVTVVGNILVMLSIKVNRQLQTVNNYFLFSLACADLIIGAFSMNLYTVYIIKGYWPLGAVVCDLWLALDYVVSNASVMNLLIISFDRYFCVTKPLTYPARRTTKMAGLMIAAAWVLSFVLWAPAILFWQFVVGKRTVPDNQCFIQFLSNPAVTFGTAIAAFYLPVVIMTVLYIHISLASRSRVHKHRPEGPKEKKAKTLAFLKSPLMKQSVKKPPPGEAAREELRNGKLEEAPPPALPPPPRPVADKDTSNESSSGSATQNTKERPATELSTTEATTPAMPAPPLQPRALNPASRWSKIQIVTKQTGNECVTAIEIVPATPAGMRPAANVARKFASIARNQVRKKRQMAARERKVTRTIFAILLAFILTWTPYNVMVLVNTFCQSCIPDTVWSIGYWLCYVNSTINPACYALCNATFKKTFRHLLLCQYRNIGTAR
# CHRM4 antagonist: human M4 muscarinic receptor antagonists, primary screen, CHO cells, Fluo-8 calcium fluorescence; Muscarinic acetylcholine receptor M4 (Homo sapiens), P08173; inhibition, % at 3 µM; 0.73% of 360,000 active; CHO-hM4 cells, ACh EC80;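 active = inhibition above its plate's cutoff, the mean inhibition of sample wells plus 3 SD, cut at about 27% in these data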;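 also: 0% = acetylcholine EC80 with DMSO and 100% = DMSO without agonist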
# CHRM4 PAM: human M4 muscarinic receptor positive allosteric modulators, primary screen, CHO-K1 cells, Fluo-8 calcium fluorescence; Muscarinic acetylcholine receptor M4 (Homo sapiens), P08173; CHO-K1 hM4/Gqi5, ACh EC20; 0% = ACh EC20, 100% = maximal ACh; activation, % at 3 µM; 0.4% of 360,000 active;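 active = activation above its plate's cutoff, the mean activation of sample wells plus 3 SD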
# CHRM5 antagonist: human M5 muscarinic receptor antagonists, primary screen, CHO cells, Fluo-8 calcium fluorescence; 0.59% of 360,000 active; CHO-hM5 cells, ACh EC80; inhibition, % at 3 µM; Muscarinic acetylcholine receptor M5 (Homo sapiens), P08912;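 active = inhibition above a per-plate cutoff, the mean of that plate's test compounds plus 3 SD, cut at about 27% in these data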;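 also: 0% = acetylcholine EC80 with DMSO and 100% = DMSO without agonist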
# M5 ag: human M5 muscarinic receptor agonists, primary screen, CHO-K1 cells, Fluo-8 calcium fluorescence; Muscarinic acetylcholine receptor M5 (Homo sapiens), P08912; CHO-K1 hM5 cells; 0% DMSO wells, 100% maximal acetylcholine response; activation, % at 3 µM; 0.19% of 360,000 active; AID 624037, 2012;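 active = activation above the run's mean over test compounds plus 3 SD, cut at about 23% in these data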;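 also: signal is peak over basal fluorescence ratio across the kinetic read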
# CHRM5 PAM: human M5 muscarinic receptor positive allosteric modulators, primary screen, CHO-K1 cells, Fluo-8 calcium fluorescence; Muscarinic acetylcholine receptor M5 (Homo sapiens), P08912; CHO-K1 hM5, ACh EC20 PAM; 0% = ACh EC20, 100% = ACh EC100; activation, % at 3 µM; 0.3% of 360,000 active;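 active = activation above the run cutoff, the mean activation of all test compounds plus 3 SD, cut at about 18% in these data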
#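 Assay system: CHO-K1 hM5 cells. Also added: acetylcholine at EC20 concentration, added after compound. Dosing: 3 µM, single dose. Times: compound preincubation 140 s before EC20 acetylcholine addition. Signal: Fluo-8 calcium fluorescence. Measure: % activation relative to EC20 and EC100 ACh responses. Repeats: singlicate, one well per test compound.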
# Starred values were filed as active, the others as inactive.
SMILES,CHRM4 agonist,CHRM4 antagonist,CHRM4 PAM,CHRM5 antagonist,M5 ag,CHRM5 PAM
CN(C(=O)COc1ccccc1C(=O)NCCOc1ccccc1)c1ccccc1,24.5,59.6*,-39.4,42.6*,3.4,-18.5
CCc1ccc(S(=O)(=O)N2CCCC(N3CCN(c4ccc(OC)cc4)CC3)C2)cc1 (stereo unspecified),2.2,-5.5,-2.1,8.0,-3.9,-6.1
CCCCCCCCCCCCCCCC[n+]1ccc(/C=N/O)cc1,0.6,13.7,-12.5,27.5*,-7.1,-17.2
CCC(C)Sc1cccc(-c2nc3ccc(C)cn3c2NCc2ccccc2)c1 (stereo unspecified),13.2,46.6*,-8.4,23.1,0.3,-26.3
O=C(OCCCOC(=O)c1cc[n+]([O-])cc1)c1cc[n+]([O-])cc1,1.7,-8.7,14.3,-23.1,-1.4,16.6
COc1ccc(/C(C)=N/NC(=S)NCCc2ccccc2)c(O)c1,4.0,-9.4,1.9,0.4,-1.4,-2.2
O=C(NCc1ccncc1)C(=O)N/N=C/c1ccc(OCc2ccccc2)cc1,1.5,-10.1,1.5,-7.3,-3.4,6.2
CCCN1CCC(=O)N(CCSc2ccc(OC)cc2)CC1,5.4,-13.8,0.3,-9.8,2.7,18.6*
COc1ccc(NC(=O)CSC2=C(C#N)C(c3ccco3)C3=C(CCCC3=O)N2)c(OC)c1 (stereo unspecified),4.1,2.1,1.1,42.1*,-4.7,-13.2
Cc1cc(C)n(/N=C/c2ccccc2O)c(=O)c1,1.3,8.8,10.5,-19.0,3.1,25.1*
COc1ccc(C2CC(=O)C(C=NCCO)=C(O)C2)cc1 (stereo unspecified),1.1,-9.9,-3.1,-12.5,5.2,19.0*
CC(=O)Nc1ccc2c(c1)C(=Nc1cccc(C)c1)c1ccccc1-2,1.7,-12.9,15.9*,21.5,-1.7,-6.6
CCN(CC(=O)Nc1c(F)cccc1F)C(=O)/C=C/c1cn(Cc2ccccc2)nc1-c1cccnc1,1.9,7.4,1.4,27.2*,-3.2,-6.3
CC(Oc1ccc(Cl)cc1)C(=O)Nc1ccc(S(=O)(=O)N2CCOCC2)cc1 (stereo unspecified),52.9*,7.1,-10.9,15.3,38.3*,-9.3
Cc1cccc(C(=O)NC(=S)NNC(=O)c2cccs2)c1,5.5,15.0,-8.0,11.3,5.7,-7.7
C/C(=N\N=C(/N)c1nonc1N)c1ccc2c(c1)OCO2,-0.1,7.7,-7.7,12.3,-1.8,-3.7
COc1cc(Cl)cc2c1Sc1ccccc1/C2=C/CCN(C)C,2.4,18.8,-13.8,35.8*,-12.1,-29.3
O=C(CN1CCN(C(=O)c2ccco2)CC1)Nc1cc(S(=O)(=O)N2CCCC2)ccc1Cl,5.4,-12.5,-0.3,-0.5,1.5,-0.5
Cc1ccc(C(=O)Nc2nnc(-c3ccco3)o2)cc1,2.5,1.9,17.2,13.6,2.0,21.6*
O=C(O)c1ccccc1-c1ccc(/C=C/c2cc(C(F)(F)F)[nH]c(=O)n2)o1,10.5,1.0,-7.1,8.7,43.5*,-6.7
C[C@H]1CN([C@@H](C)CO)C(=O)c2cc(C#CCC3CCCC3)cnc2O[C@@H]1CN(C)C(=O)CC1CC1,1.2,0.6,4.9,-9.8,-2.9,5.7
COc1ccc(C2(C)NC(=O)N(CC(=O)Nc3cccnc3Cl)C2=O)cc1 (stereo unspecified),2.4,3.8,-2.1,4.3,9.9,-4.2
OC(c1ccc(CN2CCCCC2)cc1)c1ncc(-c2ccccc2)[nH]1 (stereo unspecified),0.1,-4.7,-3.7,0.1,-1.9,1.2
CC(NC(=O)COC(=O)c1ccc([N+](=O)[O-])s1)c1ccccc1 (stereo unspecified),1.8,-0.6,12.4,9.0,1.2,32.1*
Cn1c(N=Nc2ccc(N3CCOCC3)cc2)[n+](C)c2ccccc21,-0.5,2.1,3.1,-0.9,2.6,1.8
SMILES,CHRM4 agonist,CHRM4 antagonist,CHRM4 PAM,CHRM5 antagonist,M5 ag,CHRM5 PAM
COc1ccc(C(=O)COC(=O)C(CCSC)NS(=O)(=O)c2ccc(Cl)cc2)cc1 (stereo unspecified),18.8,27.4*,-23.5,12.4,1.1,-15.1
CCn1nc(C(=O)OCc2c(C)noc2C)c2ccccc2c1=O,-0.1,-1.7,6.4,8.1,-5.7,55.6*
Oc1ccc(C=NN=C2c3ccccc3-c3ccccc32)c(O)c1,1.9,-10.4,8.1,2.2,5.2,4.3
O=[N+]([O-])c1ccc(CN2CCSCC2)cc1,1.0,-11.6,4.3,-10.6,2.2,21.5*
COc1cccc(NC(=O)CSC2=C(C#N)C(c3ccco3)C3=C(CCCC3=O)N2)c1 (stereo unspecified),3.0,-1.9,-0.9,6.3,-1.4,-8.9
COc1ccc([C@H]2CC(=O)C=C(c3ccc(C(F)(F)F)c(C(F)(F)F)c3)C2)cc1OC,1.1,-24.9,3.9,-8.4,-0.6,20.3*
O=C(CN1CCCCCC1)N1c2ccccc2C=Cc2ccccc21,-0.1,95.2*,-31.7,79.6*,-6.4,-15.8
CC(Oc1ccc(Br)cc1)C(=O)Nc1ccc(S(=O)(=O)NC2=NCCCCC2)cc1 (stereo unspecified),39.3*,-3.8,-5.3,18.0,29.1*,-9.9
O=C(O)/C=C/c1ccc(S(=O)(=O)NCc2cccnc2)cc1,0.4,-10.4,-1.2,0.8,1.5,-10.7
O=C(COC(=O)CCNS(=O)(=O)c1ccccc1)NC1CC1,1.9,4.6,9.9,4.4,-0.4,3.4
OC(CCN1CCOCC1)(c1ccc(Cl)cc1)C1CCCCC1 (stereo unspecified),-1.3,39.2*,-14.5,29.2*,-11.2,-34.4
CCN(Cc1cc2ccccc2[nH]c1=O)C(=O)C1CCCCC1,2.8,3.2,-0.2,3.5,2.5,-1.0
Nc1c(C(=O)c2ccc(Cl)cc2)sc2nsc(SCCN3CCOCC3)c12,3.7,0.9,-2.6,6.1,9.1,-7.1
CCN(CC)CCN1C(=O)C(=O)/C(=C(/O)c2c(C)[nH]c(C(=O)OC)c2C)C1c1ccc(OC)cc1 (stereo unspecified),0.2,2.6,1.5,2.6,-1.2,-2.2
COC(=O)c1c[nH]c2c1-c1cc(C(=O)OCc3ccccc3)n(S(=O)(=O)c3ccc(C)cc3)c1C(=O)C2=O,0.3,5.5,-1.7,6.5,2.6,1.8
